Active and inactive are the calls of the source.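 The calls were made as follows, unless noted: active = viability loss from added drug above about 55%, and viability with drug at most 40%, in both replicates (limit read from the data, passing the limit was not always enough); inconclusive = both conditions met in only one replicate; inactive = neither replicate meets both conditions.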

Data on 14 molecules can be found in PubChem BioAssay.

The nature of assay [1]: Her2 expression decrease, cell viability multiplex – SKBR3 breast tumor cells, AlphaScreen, ATP viability, primary screen (AID 461;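 active = Her2 level under about 52% in both replicate screens, with viability over 70% of control, limit read from the data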;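 as to Her2 level: lower value means less Her2 protein in the cells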;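 as to viability: percent of carrier control wells set as 100% viability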). The following applies: SKBR3 Her2 protein level, 18-24 h, measured here: SKBR3 viability, ATP luminescence, at 10 µM. For orientation: Bead proximity is the source of the signal in Alpha formats.
Assay [2] deals with Receptor tyrosine-protein kinase erbB-2 (Homo sapiens) (UniProt P04626). Described as above. The note with it: 18-24 h, at 10 µM, stronger effect = lower value.
A short description of assay [3]: reduced viability of SK-BR-3 breast cancer cells – cell-based, 24 h, human, pilot screen (AID 572;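 active = viability at or below 10% of carrier control in both of two separate runs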;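 also: compound exposure lasted between 18 and 24 h rather than exactly 24 h; 100% = carrier-treated control wells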). The following applies: SK-BR-3 viability, CellTiter-Glo luminescence, at 10 µM, stronger effect = lower value.
The nature of assay [4]: HUVEC growth inhibition – cell-based, human, primary screen (AID 575;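 active = viability at or below 30% in both replicate assays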;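 also: 100% = median of untreated cell wells with 0.1% DMSO on each plate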). The note with it: HUVEC proliferation, CellTiter-Glo luminescence, 72 h; at 10 µM; stronger effect = lower value. Summed up:
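Assay system: Primary human umbilical vein endothelial cells | Quantity: 1250 cells per well | Medium: Supplemented EBM, 2% fetal bovine serum | Detection: CellTiter-Glo luminescence measuring cellular ATP | Read-out: % viability vs DMSO wells | Plate: Collagen-coated 384-well format | Times: 72 h exposure, 37 °C, 5% CO2, 30 min RT equilibration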
On the technique in general: ATP-based viability assays read luminescence as a measure of living cells.

Assay [5] is described as follows: H69AR cell proliferation blockers – human, duplicate replicates, primary screen (AID 580;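 active = viability at or under a set limit in both replicates, limit being median viability minus 3 SD, cut at about 48% in these data, passing the limit was not always enough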;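 also: 100% = mean luminescence of untreated wells and 0% = no signal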). The note with it: H69AR lung tumor cells viability, ATP luminescence, 72 h; at 10 µM; stronger effect = lower value.
A short description of assay [6]: MRP1 drug-resistance reversers in H69AR cells – cell-based, doxorubicin co-treatment, pilot screen (AID 601). The following applies: CellTiter-Glo, 72 h, at 10 µM; for differential viability (reversal): stronger effect = higher value.
Assay [7] in a line: yeast transport mutant growth inhibition pilot in 384-well plates, post-Golgi transport modulator project (AID 636; in the data active = inhibition above about 31%). The following applies: absorbance 615 nm, about 18 h, stronger effect = higher value.
Assay [8] can be described thus: growth suppression of yeast trafficking mutant, preliminary HTS, modulators of trafficking downstream of Golgi apparatus project, 1536-format plate, OD 615 nm (AID 637; in the data active = inhibition above about 30%). The note with it: yeast transport mutant growth, absorbance 615 nm, 18 h; stronger effect = higher value.
Where [9] appears, read: H69AR cells + 2 uM doxorubicin, measured here: viability with 2 uM doxorubicin, stronger effect = lower value.
[10] abbreviates: H69AR cells, compound alone cytotoxicity.

Chain of Receptor tyrosine-protein kinase erbB-2 (Homo sapiens) (P04626 whole entry, looked up): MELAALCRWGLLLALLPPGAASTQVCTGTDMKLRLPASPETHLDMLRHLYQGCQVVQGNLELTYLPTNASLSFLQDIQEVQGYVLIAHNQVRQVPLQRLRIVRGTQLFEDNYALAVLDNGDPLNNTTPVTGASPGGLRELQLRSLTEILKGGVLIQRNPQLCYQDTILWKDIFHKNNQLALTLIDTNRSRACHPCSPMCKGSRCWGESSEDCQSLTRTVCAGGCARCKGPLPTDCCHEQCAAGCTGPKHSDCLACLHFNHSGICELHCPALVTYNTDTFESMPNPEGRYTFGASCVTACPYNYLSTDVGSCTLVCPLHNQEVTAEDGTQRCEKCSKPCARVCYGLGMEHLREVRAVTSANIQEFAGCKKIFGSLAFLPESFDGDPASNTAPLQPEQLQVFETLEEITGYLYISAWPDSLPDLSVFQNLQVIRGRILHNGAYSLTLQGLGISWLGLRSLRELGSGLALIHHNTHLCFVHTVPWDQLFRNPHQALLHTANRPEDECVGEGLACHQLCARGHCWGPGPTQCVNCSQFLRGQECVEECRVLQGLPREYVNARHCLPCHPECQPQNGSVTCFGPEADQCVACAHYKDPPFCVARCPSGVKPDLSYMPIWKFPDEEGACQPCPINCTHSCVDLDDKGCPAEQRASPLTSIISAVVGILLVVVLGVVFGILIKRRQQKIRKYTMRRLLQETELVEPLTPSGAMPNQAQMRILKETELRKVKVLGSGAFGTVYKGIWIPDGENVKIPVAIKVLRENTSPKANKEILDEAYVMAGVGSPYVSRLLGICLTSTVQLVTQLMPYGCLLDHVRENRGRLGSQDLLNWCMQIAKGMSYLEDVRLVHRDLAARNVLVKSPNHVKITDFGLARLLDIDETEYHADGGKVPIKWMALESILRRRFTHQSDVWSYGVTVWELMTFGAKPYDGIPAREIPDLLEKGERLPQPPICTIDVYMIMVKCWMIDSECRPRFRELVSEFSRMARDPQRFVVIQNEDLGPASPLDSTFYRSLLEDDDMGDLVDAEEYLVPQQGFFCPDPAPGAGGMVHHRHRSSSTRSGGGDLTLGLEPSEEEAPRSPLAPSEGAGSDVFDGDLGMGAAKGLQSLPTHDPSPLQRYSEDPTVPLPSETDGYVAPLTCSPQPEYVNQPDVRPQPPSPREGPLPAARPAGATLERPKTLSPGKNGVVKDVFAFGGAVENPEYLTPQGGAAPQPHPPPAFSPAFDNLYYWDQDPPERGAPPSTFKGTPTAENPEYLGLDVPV

In general, viability refers to a read-out of living cells in per cent, often relative to untreated cells. A word on the inhibition: it is the drop in the measured response relative to a control, in per cent. As for `CSc1nc(N2CCOCC2)c2ccccc2n1`, the viability in assay [1] is 110%; in assay [3], 110% (inactive); in assay [4] it was 93.7% (inactive); in assay [5], 94.6% (inactive); in assay [6] (setting [9]) it was 87%; in assay [6] (setting [10]), 94.6%. In addition, the Her2 level in assay [2] is 100% (inactive). For the same molecule, the differential viability (reversal) in assay [6] (H69AR cells + 2 uM doxorubicin) is 7.67% (inactive). The figures for the inhibition in assay [7] and in assay [8] were -2.27% (inactive) and -7.87% (inactive), respectively.

Regarding `Cc1cccc2sc(NC(=O)CN(C)S(=O)(=O)c3cccs3)nc12`, the viability is 76.5% in assay [1]; 76.5% (inactive) in assay [3]; 48.8% (inactive) in assay [4]; 92% (inactive) in assay [5]; 92.5% in assay [6] (setting [9]); 92% in assay [6] (setting [10]). Besides, in assay [2], the Her2 level was 125% (inactive). Further, the differential viability (reversal) in assay [6] (H69AR cells + 2 uM doxorubicin) was -0.425% (inactive). Also, the results for the inhibition in assay [7] and in assay [8] were 0.39% (inactive) and -6.33% (inactive), respectively.

Take `O=C1NC(c2cccs2)Nc2ccccc21` (stereo not given): the viability is 107% in assay [1]; 107% (inactive) in assay [3]; 111% (inactive) in assay [4]; 86.7% (inactive) in assay [5]; 91.4% in assay [6] (setting [9]); 86.7% in assay [6] (setting [10]). Further, the Her2 level in assay [2] was 86.5% (inactive). For the same molecule, the differential viability (reversal) in assay [6] (H69AR cells + 2 uM doxorubicin) was -4.77% (inactive). In addition, the inhibition in assay [7] was -8.03% (inactive); in assay [8], -9.52% (inactive).

Take `Cc1cc(Nc2ccc(C(=O)O)cc2)n2nc(C)nc2n1`: the viability in assay [1] is 101%; in assay [3] it was 101% (inactive); in assay [4] it was 90.5% (inactive); in assay [5], 109% (inactive); in assay [6] (setting [9]) it was 99.2%; in assay [6] (setting [10]) it was 109%. In addition, the Her2 level in assay [2] was 96.5% (inactive). Besides, the differential viability (reversal) in assay [6] (H69AR cells + 2 uM doxorubicin) is 9.93% (inactive). The inhibition in assay [7] is -4.67% (inactive); in assay [8], 4.92% (inactive).

As for `CS(=O)(=O)N1CCCC(C(=O)NCCCN2CCc3ccccc3C2)C1` (stereo not given), the viability is 93% in assay [1]; 93% (inactive) in assay [3]; 102% (inactive) in assay [4]; 95.1% (inactive) in assay [5]; 87.8% in assay [6] (setting [9]); 95.1% in assay [6] (setting [10]). In addition, the Her2 level in assay [2] is 102% (inactive). Besides, the differential viability (reversal) in assay [6] (H69AR cells + 2 uM doxorubicin) was 7.38% (inactive). For the same molecule, the inhibition in assay [7] was -0.91% (inactive); in assay [8], -8.89% (inactive).

Consider `Cc1ccc(S(=O)(=O)NCCCCC(NC(=O)OC(C)(C)C)C(=O)O)cc1` (stereo not given) (tested in a mixture with another compound), for which the viability in assay [1] was 91.5%; in assay [3], 91.5% (inactive); in assay [4], 125% (inactive); in assay [5], 104% (inactive); in assay [6] (setting [9]) it was 96.8%; in assay [6] (setting [10]), 104%. Further, the Her2 level in assay [2] was 92.5% (inactive). Moreover, the differential viability (reversal) in assay [6] (H69AR cells + 2 uM doxorubicin) is 7.71% (inactive). Further, the inhibition in assay [7] was -3.68% (inactive); in assay [8] it was 8.52% (inactive).

In the case of `CSc1ccc(-c2nc(CSCC(=O)N3CCOCC3)c(C)o2)cc1`, the viability in assay [1] is 102%; in assay [3], 102% (inactive); in assay [4] it was 85.2% (inactive); in assay [5], 103% (inactive); in assay [6] (setting [9]) it was 97.1%; in assay [6] (setting [10]) it was 103%. Besides, the Her2 level in assay [2] is 91% (inactive). Also, the differential viability (reversal) in assay [6] (H69AR cells + 2 uM doxorubicin) is 6.36% (inactive). Also, the inhibition is -0.67% (inactive) in assay [7] and -2.26% (inactive) in assay [8].

Take `COc1ccc(NC(=O)CCCN2C(=O)C3C4C=CC(C4)C3C2=O)c(OC)c1` (stereo not given): the viability in assay [1] was 110%; in assay [3] it was 110% (inactive); in assay [4] it was 82% (inactive); in assay [5], 102% (inactive); in assay [6] (setting [9]), 97.1%; in assay [6] (setting [10]), 102%. For the same molecule, in assay [2], the Her2 level was 94% (inactive). Besides, in assay [6] (H69AR cells + 2 uM doxorubicin), the differential viability (reversal) was 5.03% (inactive). Further, the inhibition is -5% (inactive) in assay [7] and -5.09% (inactive) in assay [8].

In the case of `COCCn1c(C)cc(C(=O)CSc2nc3ccccc3c(=O)[nH]2)c1C`, the viability is 88.5% in assay [1]; 88.5% (inactive) in assay [3]; 64.6% (inactive) in assay [4]; 80.9% (inactive) in assay [5]; 88.9% in assay [6] (setting [9]); 80.9% in assay [6] (setting [10]). The Her2 level in assay [2] was 67% (inactive). Further, the differential viability (reversal) in assay [6] (H69AR cells + 2 uM doxorubicin) was -8.01% (inactive). In addition, the inhibition is -5.47% (inactive) in assay [7] and -3.61% (inactive) in assay [8].

Regarding `CC(C)c1cc(C(=O)NCc2ccco2)no1`, the viability is 101% in assay [1]; 101% (inactive) in assay [3]; 84.3% (inactive) in assay [4]; 80.4% (inactive) in assay [5]; 74.5% in assay [6] (setting [9]); 80.4% in assay [6] (setting [10]). Also, the Her2 level in assay [2] was 99.5% (inactive). In assay [6] (H69AR cells + 2 uM doxorubicin), the differential viability (reversal) is 5.93% (inactive). In addition, the inhibition in assay [7] was 0.13% (inactive); in assay [8], -2.83% (inactive).

As to `CCOc1cc(C2C(C(=O)OC(C)C)=C(C)N=C3SCCC(=O)N32)ccc1OC(C)=O` (stereo not given), the viability in assay [1] was 93%; in assay [3], 93% (inactive); in assay [4], 96.5% (inactive); in assay [5] it was 93.3% (inactive); in assay [6] (setting [9]) it was 89.9%; in assay [6] (setting [10]) it was 93.3%. Further, the Her2 level in assay [2] was 78.5% (inactive). The differential viability (reversal) in assay [6] (H69AR cells + 2 uM doxorubicin) is 3.33% (inactive). Also, the inhibition in assay [7] is -2.89% (inactive); in assay [8], 2.18% (inactive).

On to `O=C(Nc1ccc2c(c1)OCO2)c1cncc(Br)c1`, for which the viability was 108% in assay [1]; 108% (inactive) in assay [3]; 82% (inactive) in assay [4]; 92.6% (inactive) in assay [5]; 90.5% in assay [6] (setting [9]); 92.6% in assay [6] (setting [10]). Also, in assay [2], the Her2 level was 77% (inactive). For the same molecule, the differential viability (reversal) in assay [6] (H69AR cells + 2 uM doxorubicin) is 2.14% (inactive). The inhibition is -4.27% (inactive) in assay [7] and 5.25% (inactive) in assay [8].

As for `COc1ccc(OC)c(S(=O)(=O)Nc2ccccc2C(=O)O)c1`, the viability is 109% in assay [1]; 109% (inactive) in assay [3]; 98.3% (inactive) in assay [4]; 99% (inactive) in assay [5]; 87.2% in assay [6] (setting [9]); 99% in assay [6] (setting [10]). Besides, the Her2 level in assay [2] was 100% (inactive). The differential viability (reversal) in assay [6] (H69AR cells + 2 uM doxorubicin) is 11.8% (inactive). The values for the inhibition in assay [7] and in assay [8] were -4.4% (inactive) and 0.16% (inactive), respectively.

For the molecule `c1ccc(Oc2ccc(-n3cnnn3)cc2)cc1`, the viability in assay [1] was 102%; in assay [3], 102% (inactive); in assay [4] it was 95.7% (inactive); in assay [5], 94.2% (inactive); in assay [6] (setting [9]), 78.8%; in assay [6] (setting [10]) it was 94.2%. Besides, the Her2 level in assay [2] was 122% (inactive). Further, the differential viability (reversal) in assay [6] (H69AR cells + 2 uM doxorubicin) is 15.4% (inactive). The inhibition in assay [7] was -0.52% (inactive); in assay [8] it was -12.2% (inactive).
